Data set [1] concerns Human adenovirus 5. In words: Antiviral activity against Adenovirus type 5 F2853-5b infected in human A549 cells assessed as inhibition of viral replication at 5 uM after 24 hrs by RT-PCR analysis. Type of data set: functional. The conditions noted are these: Human mastadenovirus C, A549, 24 h. Put shortly: (§1)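 Ad5-infected A549 cells incubated with compound for 24 h. DNA was then extracted and newly synthesized viral DNA quantified by real-time PCR of the hexon gene, normalized to cellular RNaseP gene. […] EC50 determined for selected compounds.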

Data set [2] concerns Human adenovirus 5. Briefly: Antiviral activity against Adenovirus type 5 F2853-5b infected in human A549 cells assessed as inhibition of viral replication at 15 uM after 24 hrs by RT-PCR analysis. It counts as functional. The conditions noted are these: Human mastadenovirus C, A549, 24 h. Put shortly: as §1
A short description of data set [3]: Cytotoxicity against human A549 cells assessed as viability at 60 uM after 24 hrs by XTT assay. It counts as cell-based. The conditions noted are these: read-out: Activity. Put shortly: (§2)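 About 15000 A549 cells per well were seeded the day before. Compound was added in DMEM with 0.75 g/L NaHCO3 and 20 mM HEPES, then incubated 24 h at 37 °C, 5% CO2. XTT was added 4 h before reading formazan absorbance at 450 nm. Values are percentage viable cells, with DMSO baseline toxicity subtracted (0.15% DMSO at 30 μM, 0.30% at 60 μM).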
For orientation: Formazan colour is commonly taken as a measure of viable cells.

The subject of data set [4] is Human adenovirus 5. In words: Antiviral activity against Adenovirus type 5 F2853-5b infected in human A549 cells assessed as inhibition of viral replication after 24 hrs by RT-PCR analysis. Type of data set: functional, organism-based. The conditions noted are these: Human mastadenovirus C, A549, 24 h. Put shortly: as §1
Data set [5] can be described thus: Cytotoxicity against human A549 cells assessed as viability at 30 uM after 24 hrs by XTT assay. It counts as cell-based. The conditions noted are these: read-out: Activity. Put shortly: as §2
The nature of data set [6]: Aqueous solubility of the compound in water. Type of data set: physicochemical. The conditions noted are these: buffer.
Data set [7] in a line: Chemical solubility of the compound in DMSO. It counts as physicochemical.

What is called inhibition is the drop in the measured response relative to a control, in per cent. As for `O=C(O)c1ccccc1NC(=O)c1ccccc1NC(=O)C1CCCCC1`, the inhibition at 5 µM in the data set with Human adenovirus 5 [1] amounted to 20%. The inhibition at 15 µM in the data set with Human adenovirus 5 [2] was determined as 55%.
The term EC50 denotes the concentration that produces a half-maximal response. Turning to `COc1ccc(C(=O)Nc2ccccc2C(=O)O)c(NC(=O)c2ccccc2F)c1`, in data set [3], the viability at 24 h, 60 µM came out at 94%. Further, in the data set with Human adenovirus 5 [1], the inhibition at 5 µM was found to be 92%. Also, the EC50 in the data set with Human adenovirus 5 [4] is 2300 nM. Also, the viability at 24 h, 30 µM in data set [5] was 92%. For the same molecule, the inhibition at 15 µM in the data set with Human adenovirus 5 [2] turned out to be 89%.
Take `O=C(Nc1ccccc1C(=O)Nc1ccccc1C(=O)O)c1ccccc1`: the viability at 24 h, 60 µM in data set [3] was determined as 83%. The inhibition at 5 µM with Human adenovirus 5 [1] came out at 89%. Moreover, in data set [5], the viability at 24 h, 30 µM worked out at 82%. Moreover, the inhibition at 15 µM in the data set on Human adenovirus 5 [2] worked out at 91%.
Turning to `O=C(Nc1ccccc1C(=O)Nc1ccccc1)c1ccccc1`, in the data set with Human adenovirus 5 [2], the inhibition at 15 µM came out at 18%.
With `Cc1ccccc1C(=O)Nc1cccc(C(=O)Nc2ccccc2C(=O)O)c1`, the inhibition at 5 µM in the data set on Human adenovirus 5 [1] is 5%. In the data set with Human adenovirus 5 [2], the inhibition at 15 µM was 7%.
Taken in the same sequence, the figures for `Cc1ccc(S(=O)(=O)Nc2ccccc2C(=O)Nc2ccccc2C(=O)O)cc1` were 2% and 8%.
As for `CCOC(=O)c1ccccc1NC(=O)c1ccccc1NC(=O)c1ccccc1`, the solubility entry in data set [6] and in data set [7] was “Insoluble” throughout.
For `O=C(Nc1ccccc1C(=O)Nc1ccccc1C(=O)O)c1ccccc1F`, the viability at 24 h, 60 µM in data set [3] turned out to be 83%. In the data set on Human adenovirus 5 [1], the inhibition at 5 µM was 96%. The EC50 in the data set with Human adenovirus 5 [4] turned out to be 2300 nM. In addition, in data set [5], the viability at 24 h, 30 µM was 85%. Besides, in the data set with Human adenovirus 5 [2], the inhibition at 15 µM was 98%.
Regarding `Cc1ccc(NC(=O)c2ccccc2NC(=O)c2ccccc2C(=O)O)cc1`, the inhibition at 5 µM in the data set with Human adenovirus 5 [1] amounted to 0%. In the data set on Human adenovirus 5 [2], the inhibition at 15 µM worked out at 0%.
`CS(=O)(=O)Nc1ccccc1C(=O)Nc1ccccc1C(=O)O`: the inhibition at 5 µM in the data set on Human adenovirus 5 [1] amounted to 0%. For the same molecule, in the data set on Human adenovirus 5 [2], the inhibition at 15 µM is 23%.
On the same counts, the results for `COc1ccc(C(=O)O)c(NC(=O)c2ccccc2NC(=O)c2ccccc2F)c1` are 0% and 0%.
With `Nc1ccn(C[C@@H](CO)OCP(=O)(O)O)c(=O)n1` [CIDOFOVIR], the viability at 24 h, 60 µM in data set [3] was found to be 98%. Also, in data set [5], the viability at 24 h, 30 µM is 100%.
As for `O=C(Nc1ccccc1C(=O)Nc1cc(Cl)ccc1C(=O)O)c1ccccc1F`, the inhibition at 5 µM in the data set on Human adenovirus 5 [1] worked out at 0%. In addition, the inhibition at 15 µM with Human adenovirus 5 [2] came to 61%.
Taken in the same sequence, the figures for `O=C(O)Cc1ccccc1NC(=O)c1ccccc1NC(=O)c1ccccc1` were 0% and 0%.
On the same counts, the results for `O=C(Nc1ccccc1C(=O)Nc1cc(F)c(F)cc1C(=O)O)c1ccccc1F` are 0% and 0%.
Taken in the same sequence, the figures for `Cc1ccc(C(=O)Nc2ccccc2C(=O)Nc2ccccc2C(=O)O)cc1` were 0% and 85%.
With `O=C(Nc1ccc(C(=O)Nc2ccccc2C(=O)O)cc1)c1ccccc1`, in the data set with Human adenovirus 5 [2], the inhibition at 15 µM worked out at 47%.
As for `O=C(O)CCC(=O)Nc1ccccc1C(=O)Nc1ccccc1C(=O)O`, the inhibition at 5 µM in the data set with Human adenovirus 5 [1] amounted to 0%. The inhibition at 15 µM in the data set on Human adenovirus 5 [2] came out at 0%.
For `O=C(Cc1ccccc1NC(=O)c1ccccc1)Nc1ccccc1C(=O)O`, the inhibition at 5 µM in the data set on Human adenovirus 5 [1] was determined as 0%. In addition, the inhibition at 15 µM with Human adenovirus 5 [2] came to 0%.
For the molecule `CCOC(=O)c1ccccc1NC(=O)c1cccc(NC(=O)c2ccccc2)c1`, in the data set with Human adenovirus 5 [2], the inhibition at 15 µM was found to be 25%.
For the molecule `COc1ccc(NC(=O)c2ccccc2NC(=O)c2ccccc2F)c(C(=O)O)c1`, the inhibition at 5 µM in the data set on Human adenovirus 5 [1] is 28%. Besides, in the data set with Human adenovirus 5 [2], the inhibition at 15 µM stood at 78%.
For `O=C(Nc1cc(Cl)ccc1C(=O)Nc1ccccc1C(=O)O)c1ccccc1F`, the inhibition at 5 µM in the data set with Human adenovirus 5 [1] stood at 57%. The inhibition at 15 µM with Human adenovirus 5 [2] was found to be 78%.
In the case of `O=C(Nc1cc(F)c(F)cc1C(=O)Nc1ccccc1C(=O)O)c1ccccc1F`, in data set [3], the viability at 24 h, 60 µM is 96%. Also, the inhibition at 5 µM with Human adenovirus 5 [1] turned out to be 94%. Further, the half-maximal effective concentration (EC50) with Human adenovirus 5 [4] was found to be 580 nM. In data set [5], the viability at 24 h, 30 µM is 96%. In addition, the inhibition at 15 µM in the data set on Human adenovirus 5 [2] was 93%.
Take `CCOC(=O)c1cccc(NC(=O)c2ccccc2NC(=O)c2ccccc2)c1`: the inhibition at 15 µM in the data set with Human adenovirus 5 [2] stood at 0%.
Take `O=C(Nc1ccccc1C(=O)Nc1ccccc1C(=O)O)c1cccc(F)c1`: the inhibition at 5 µM with Human adenovirus 5 [1] was found to be 41%.
In the case of `CCOC(=O)c1ccc(NC(=O)c2ccccc2NC(=O)c2ccccc2)cc1`, in the data set with Human adenovirus 5 [2], the inhibition at 15 µM was 8%.
For the molecule `CC(=O)Nc1ccccc1C(=O)Nc1ccccc1C(=O)O`, in the data set on Human adenovirus 5 [1], the inhibition at 5 µM was 4%. Also, in the data set with Human adenovirus 5 [2], the inhibition at 15 µM amounted to 24%.
On the same counts, the results for `Cc1ccc(C(=O)Nc2ccccc2C(=O)Nc2ccccc2C)cc1` are 0% and 12%.
As to `O=C(O)c1ccc(NC(=O)c2ccccc2NC(=O)c2ccccc2)cc1`, in the data set with Human adenovirus 5 [2], the inhibition at 15 µM is 8%.
With `O=C(Nc1ccc(Cl)cc1C(=O)Nc1ccccc1C(=O)O)c1ccccc1F`, the viability at 24 h, 60 µM in data set [3] was found to be 88%. The inhibition at 5 µM with Human adenovirus 5 [1] was found to be 89%. In the data set with Human adenovirus 5 [4], the EC50 was 570 nM. Besides, the viability at 24 h, 30 µM in data set [5] came to 91%. The inhibition at 15 µM in the data set with Human adenovirus 5 [2] stood at 91%.
As for `COc1ccc(C(=O)Nc2ccccc2C(=O)Nc2ccccc2C(=O)O)cc1`, the inhibition at 5 µM in the data set with Human adenovirus 5 [1] is 0%. Further, the inhibition at 15 µM with Human adenovirus 5 [2] came to 67%.
With `CCOC(=O)c1ccccc1NC(=O)c1ccc(NC(=O)c2ccccc2)cc1`, the inhibition at 15 µM in the data set on Human adenovirus 5 [2] worked out at 15%.
On the same count and under the same terms, the same measure for `O=C(O)c1cccc(NC(=O)c2ccccc2NC(=O)c2ccccc2)c1`: 8%.
For the molecule `O=C(Nc1ccccc1C(=O)Nc1ccccc1C(=O)O)c1ccc(F)cc1`, the inhibition at 5 µM with Human adenovirus 5 [1] was 76%. Also, the inhibition at 15 µM in the data set with Human adenovirus 5 [2] came to 95%.
On the same counts, the results for `NC(=O)c1ccccc1NC(=O)c1cccc(NC(=O)c2ccccc2)c1` are 0% and 19%.
Taken in the same sequence, the figures for `CC(C)(C)C(=O)Nc1ccccc1C(=O)Nc1ccccc1C(=O)O` were 45% and 52%.
For the molecule `O=C(Nc1ccccc1C(=O)Nc1ccc(Cl)cc1C(=O)O)c1ccccc1F`, the inhibition at 5 µM in the data set with Human adenovirus 5 [1] came out at 0%. Besides, the inhibition at 15 µM in the data set on Human adenovirus 5 [2] worked out at 0%.
Take `COc1ccc(NC(=O)c2ccccc2F)c(C(=O)Nc2ccccc2C(=O)O)c1`: the viability at 24 h, 60 µM in data set [3] turned out to be 84%. Moreover, the inhibition at 5 µM with Human adenovirus 5 [1] was 91%. Besides, the 50% effective concentration (EC50) in the data set with Human adenovirus 5 [4] is 1400 nM. Besides, the viability at 24 h, 30 µM in data set [5] is 84%. Besides, the inhibition at 15 µM with Human adenovirus 5 [2] was found to be 97%.
Consider `Cc1ccccc1C(=O)Nc1ccccc1C(=O)Nc1ccc(C(=O)O)cc1`, for which the inhibition at 5 µM with Human adenovirus 5 [1] came to 0%. Further, the inhibition at 15 µM with Human adenovirus 5 [2] is 20%.
Consider `O=C(Nc1cccc(C(=O)Nc2ccccc2C(=O)O)c1)c1ccccc1`, for which, in the data set with Human adenovirus 5 [2], the inhibition at 15 µM turned out to be 39%.
Regarding `O=C(Cc1ccccc1)Nc1ccccc1C(=O)Nc1ccccc1C(=O)O`, in the data set on Human adenovirus 5 [1], the inhibition at 5 µM came out at 32%. Also, the inhibition at 15 µM in the data set with Human adenovirus 5 [2] is 21%.

(Values after ChEMBL document CHEMBL2040795, “Synthesis, biological evaluation, and structure-activity relationships of 2-[2-(benzoylamino)benzoylamino]benzoic acid analogues as inhibitors of adenovirus replication” (J Med Chem, 2012).)
